# Results from different studies.
# Lines come from different studies, so protocols differ.
# Target: Mitogen-activated protein kinase kinase kinase kinase 1 (MAP4K1, Homo sapiens, UniProt Q92918)
SMILES,assay,conditions,remaining binding [%]
O=C(Nc1c[nH]nc1C(=O)NC1CCNCC1)c1cc(F)cc(F)c1,"binding, competition with immobilised ligand",1 µM,100
CN(C)c1nccc(-c2cnc3ncccn23)n1,binding,1 µM,100
N#Cc1ccc(Nc2ccc3[nH]c(=O)[nH]c3c2)c(Cl)c1,"cell-free assay, competition with immobilised ligand",1 µM,100
c1cncc(-c2cccc(Nc3nccc(NC4CCCCC4)n3)c2)c1,"binding, competition with immobilised ligand",10 µM,39
CN(CCCC(F)(F)F)c1nccc(-c2cnn3ncccc23)n1,binding,1 µM,95
CCN1CCN(Cc2ccc(C(=O)Nc3ccc(C)c(Oc4ccc5c(c4)CC(=O)N5)c3)cc2C(F)(F)F)CC1,"binding, competition with immobilised ligand",1 µM,90
N[C@H]1CCN(c2nccc(-c3cnn4ncccc34)n2)C1,binding,1 µM,100
COc1cnc(Nc2cccc(S(N)(=O)=O)c2)nc1N1CCN(c2ccccc2)CC1,"binding, competition with immobilised ligand",1 µM,88
CS(=O)(=O)c1cc(C2(NC(=O)c3cncc4c3cnn4-c3ccc(F)cc3)CC2)ccn1,"cell-free assay, competition with immobilised ligand",1 µM,89
Nc1ncc2c(n1)-c1c([nH]c3ccc(C#CC4CC4)cc13)CCCC2,"binding, competition with immobilised ligand",1 µM,100
CNC(=O)Nc1ccc2c(c1)[C@@]1(CC2)OC(=O)N(CC(=O)N(Cc2ccc(F)cc2)[C@@H](C)C(F)(F)F)C1=O,"cell-free assay, competition with immobilised ligand",1 µM,90
Cc1cnn2ncc(-c3ccnc(N(C)C)n3)c2c1,binding,1 µM,99
O=C(c1ccc(Nc2ncc(Cl)c(-c3cc4ccccc4s3)n2)cc1)N1CCC(N2CCCC2)CC1,"binding, competition with immobilised ligand",1 µM,26
Cc1c(NC(=O)c2cc(C(N)=O)nc3cc(F)ccc23)c(C(F)(F)F)nn1Cc1ccc(C#N)cc1,"cell-free assay, competition with immobilised ligand",1 µM,100
O=C(NCCCN1CCOCC1)c1ccc(Nc2ncc(Cl)c(-c3ccc(Cl)s3)n2)cc1,"binding, competition with immobilised ligand",1 µM,17
C[C@@H](c1ccc(-n2cnc3c(N)ncnc32)cc1)N1CCc2nn(C)c(Cc3ccccc3)c2C1=O,"binding, competition with immobilised ligand",0.1 µM,100
c1cnn2ncc(-c3ccnc(N4CCC45COC5)n3)c2c1,binding,1 µM,100
O=C(NCCCN1CCOCC1)c1ccc(Nc2nccc(-c3cc4ccccc4s3)n2)cc1,"binding, competition with immobilised ligand",1 µM,85
CN(C(=O)c1ccccc1)c1cc(N(C)c2ccc3c(c2)CCc2ccc(C(=O)NCCN4CCOCC4)cc2C3=O)ccc1F,"cell-free assay, competition with immobilised ligand",1 µM,99
FC(F)(F)Oc1cccc(-c2cnc3ccc(-c4ccncc4)nn23)c1,"cell-free assay, competition with immobilised ligand",5 µM,68
C[C@H](c1ccnc(Nc2nc3ccc(-c4cc(N(C)C)ncn4)cc3[nH]2)c1)N1CCN(C(=O)CC(F)(F)F)CC1,"cell-free assay, competition with immobilised ligand",0.1 µM,51
C[C@H]1CCN(c2nccc(-c3cnn4ncccc34)n2)C1,binding,1 µM,99
